In PMC6993754 (Pharmacology Research & Perspectives, 2020):

B1: recombinant CYP2J2 (Homo sapiens) (protein)
chain: MLAAMGSLAAALWAVVHPRTLLLGTVAFLLAADFLKRRRPKNYPPGPWRLPFLGNFFLVDFEQSHLEVQLFVKKYGNLFSLELGDISAVLITGLPLIKEALIHMDQNFGNRPVTPMREHIFKKNGLIMSSGQAWKEQRRFTLTALRNFGLGKKSLEERIQEEAQHLTEAIKEENGQPFDPHFKINNAVSNIICSITFGERFEYQDSWFQQLLKLLDEVTYLEASKTCQLYNVFPWIMKFLPGPHQTLFSNWKKLKLFVSHMIDKHRKDWNPAETRDFIDAYLKEMSKHTGNPTSSFHEENLICSTLDLFFAGTETTSTTLRWALLYMALYPEIQEKVQAEIDRVIGQGQQPSTAARESMPYTNAVIHEVQRMGNIIPLNVPREVTVDTTLAGYHLPKGTMILTNLTALHRDPTEWATPDTFNPDHFLENGQFKKREAFMPFSIGKRACLGEQLARTELFIFFTSLMQKFTFRPPNNEKLSLKFRMGITISPVSHRLCAVPQV

Assays:
CB2 receptor = details: cited from earlier work
human hepatocytes = details: oxidation, hydrolysis, and glucuronidation; cited from earlier work
[1] = Time‐dependent metabolism of STS‐135 in genotyped HLMs CYP3A5*1/*1; type: in vitro ADME; details: human, genotyped CYP3A5*1/*1 human liver microsomes, pH 7.4
How it was run: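 CYP3A5-genotyped human liver microsomes (*1/*1 or *3/*3) incubated with test compound in 0.1 mol/L KPO₄, pH 7.4, with NADPH-regenerating system at 37°C. Sampled at 0, 10, 20, 30, 45, 60, 90 and 120 min, ethanol-stopped, centrifuged and analysed by UPLC-UV (300 nm) for parent depletion. Half-life determined directly by linear regression; triplicate reactions.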

[2] = tested on: human brain microsomes (HBMs); test: Screening of STS‐135 oxidative metabolism with HBMs; type: in vitro ADME; details: STS‐135 50 µmol/L
How it was run: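 Pooled 50-donor human brain microsomes with test compound (50 µmol/L, 2% DMSO) in 0.1 mol/L KPO₄, pH 7.4. Stopped with equal-volume ethanol, centrifuged; UPLC-UV at 300 nm for M21/M25. No-substrate, no-protein and no-NADPH controls; triplicate; nmol/mg protein/min.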

recombinant CYP2J2 = molecular target: T1, recombinant CYP2J2 (Homo sapiens, UniProt P51589)
T1 sequence (P51589 1-502): B1 chain

CB1 receptor = details: cited from earlier work
not read = substrate: O=C(NC12CC3CC(CC(C3)C1)C2)c1cn(CCCCCF)c2ccccc12; test: not read; details: 37.0 °C

Molecule | Agonist activity at CB2 receptor (CB2 receptor) | Number of metabolites formed (human hepatocytes) | half-life [1] | Specific activity, formation of M21 [2] | Specific activity, formation of M25 [2] | K m, production of M25 (Figure 6 legend) (recombinant CYP2J2) | Agonist activity at CB1 receptor (CB1 receptor) | Km (not read) | Vmax (not read)
O=C(NC12CC3CC(CC(C3)C1)C2)c1cn(CCCCCF)c2ccccc12 [STS‐135, N‐(adamantan‐1‐yl)‐1‐(5‐fluoropentyl)‐1H‐indole‐3‐carboxamide] | potent agonist | 29 metabolites | 21.1 min | no detectable metabolites | no detectable metabolites | 11.2389 ± 1.733 | potent agonist | – | –
B1 | – | – | – | – | – | – | – | 11.2 ± 1.7 µM | 17.2 ± 0.5 pmol/min/mg protein
